In ChEMBL document CHEMBL1926577, “Novel 1,3,4-heterodiazole analogues: synthesis and in-vitro antitumor activity” (2012):

Legend:
Format in all cases: functional
OVCAR-8 = assay: Growth inhibition of human OVCAR8 cells at 10 uM after 48 hrs by coulter counter method; settings: OVCAR-8, 48 h, read-out: GI
Procedure, shortened: (§1)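 NCI 60-cell-line panel, single dose. Compound dissolved first in DMSO, then diluted in phosphate-buffered saline so that every final dilution held under 1% DMSO. Duplicate wells received cells at 6 × 10⁴ cells/ml. Controls held PBS/DMSO at the same dilution. Plates were incubated 48 h at 37 °C under 5% CO₂. Cells were then diluted 10-fold in saline and counted on a Coulter counter, with counts corrected for the dilution. Results are given as percent growth inhibition.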

U-251 = assay: Growth inhibition of human U251 cells at 10 uM after 48 hrs by coulter counter method; settings: U-251, 48 h, read-out: GI; procedure, shortened: as §1
HCT-15 = assay: Growth inhibition of human HCT15 cells at 10 uM after 48 hrs by coulter counter method; settings: HCT-15, 48 h, read-out: GI; procedure, shortened: as §1
SF-295 = assay: Growth inhibition of human SF295 cells at 10 uM after 48 hrs by coulter counter method; settings: SF-295, 48 h, read-out: GI; procedure, shortened: as §1
SR = assay: Growth inhibition of human SR cells at 10 uM after 48 hrs by coulter counter method; settings: read-out: GI; procedure, shortened: as §1
Malme-3M = assay: Growth inhibition of human MALME-3M cells at 10 uM after 48 hrs by coulter counter method; settings: read-out: GI; procedure, shortened: as §1
786-0 = assay: Growth inhibition of human 786-0 cells at 10 uM after 48 hrs by coulter counter method; settings: 786-0, 48 h, read-out: GI; procedure, shortened: as §1
ACHN = assay: Growth inhibition of human ACHN cells at 10 uM after 48 hrs by coulter counter method; settings: read-out: GI; procedure, shortened: as §1
SN12C = assay: Growth inhibition of human SN12C cells at 10 uM after 48 hrs by coulter counter method; settings: read-out: GI; procedure, shortened: as §1
UACC-62 = assay: Growth inhibition of human UACC62 cells at 10 uM after 48 hrs by coulter counter method; settings: UACC-62, 48 h, read-out: GI; procedure, shortened: as §1
A549 = assay: Growth inhibition of human A549 cells at 10 uM after 48 hrs by coulter counter method; settings: A549, 48 h, read-out: GI; procedure, shortened: as §1
SK-MEL-28 = assay: Growth inhibition of human SK-MEL-28 cells at 10 uM after 48 hrs by coulter counter method; settings: SK-MEL-28, 48 h, read-out: GI; procedure, shortened: as §1
NCI/ADR-RES = assay: Growth inhibition of human NCI/ADR-RES cells at 10 uM after 48 hrs by coulter counter method; settings: read-out: GI; procedure, shortened: as §1
SNB-75 = assay: Growth inhibition of human SNB75 cells at 10 uM after 48 hrs by coulter counter method; settings: SNB-75, 48 h, read-out: GI; procedure, shortened: as §1
BT-549 = assay: Growth inhibition of human BT549 cells at 10 uM after 48 hrs by coulter counter method; settings: BT-549, 48 h, read-out: GI; procedure, shortened: as §1
HL-60(TB) = assay: Growth inhibition of human HL-60(TB) cells at 10 uM after 48 hrs by coulter counter method; settings: HL-60, 48 h, read-out: GI
Procedure, shortened: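 Single-dose screen on the NCI 60-line panel (leukemia subpanel). Compound is dissolved in DMSO and diluted in PBS, with final DMSO below 1%. Duplicate wells hold 6 × 10⁴ cells/ml at 37 °C, 5% CO₂, for 48 h. Cells are counted by Coulter counter after 10-fold saline dilution. Read-out is percent growth versus PBS/DMSO controls, expressed as % growth inhibition.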

EKVX = assay: Growth inhibition of human EKVX cells at 10 uM after 48 hrs by coulter counter method; settings: read-out: GI; procedure, shortened: as §1
T47D = assay: Growth inhibition of human T47D cells at 10 uM after 48 hrs by coulter counter method; settings: read-out: GI; procedure, shortened: as §1
CAKI-1 = assay: Growth inhibition of human Caki1 cells at 10 uM after 48 hrs by coulter counter method; settings: CAKI-1, 48 h, read-out: GI; procedure, shortened: as §1
NCI-H522 = assay: Growth inhibition of human NCI-H522 cells at 10 uM after 48 hrs by coulter counter method; settings: NCI-H522, 48 h, read-out: GI; procedure, shortened: as §1
TK-10 = assay: Growth inhibition of human TK10 cells at 10 uM after 48 hrs by coulter counter method; settings: TK-10, 48 h, read-out: GI; procedure, shortened: as §1
SF-268 = assay: Growth inhibition of human SF268 cells at 10 uM after 48 hrs by coulter counter method; settings: SF-268, 48 h, read-out: GI; procedure, shortened: as §1
MOLT-4 = assay: Growth inhibition of human MOLT4 cells at 10 uM after 48 hrs by coulter counter method; settings: MOLT-4, 48 h, read-out: GI; procedure, shortened: as §1
SK-MEL-2 = assay: Growth inhibition of human SK-MEL-2 cells at 10 uM after 48 hrs by coulter counter method; settings: SK-MEL-2, 48 h, read-out: GI; procedure, shortened: as §1
IGROV-1 = assay: Growth inhibition of human IGROV1 cells at 10 uM after 48 hrs by coulter counter method; settings: IGROV-1, 48 h, read-out: GI; procedure, shortened: as §1
MCF7 = assay: Growth inhibition of human MCF7 cells at 10 uM after 48 hrs by coulter counter method; settings: MCF7, 48 h, read-out: GI; procedure, shortened: as §1
NCI-H23 = assay: Growth inhibition of human NCI-H23 cells at 10 uM after 48 hrs by coulter counter method; settings: NCI-H23, 48 h, read-out: GI; procedure, shortened: as §1
K562 = assay: Growth inhibition of human K562 cells at 10 uM after 48 hrs by coulter counter method; settings: K562, 48 h, read-out: GI; procedure, shortened: as §1
LOX IMVI = assay: Growth inhibition of human LOXIMVI cells at 10 uM after 48 hrs by coulter counter method; settings: read-out: GI; procedure, shortened: as §1
NCI-H226 = assay: Growth inhibition of human NCI-H226 cells at 10 uM after 48 hrs by coulter counter method; settings: NCI-H226, 48 h, read-out: GI; procedure, shortened: as §1
SK-MEL-5 = assay: Growth inhibition of human SK-MEL-5 cells at 10 uM after 48 hrs by coulter counter method; settings: SK-MEL-5, 48 h, read-out: GI; procedure, shortened: as §1
CCRF-CEM = assay: Growth inhibition of human CCRF-CEM cells at 10 uM after 48 hrs by coulter counter method; settings: read-out: GI; procedure, shortened: as §1
A498 = assay: Growth inhibition of human A498 cells at 10 uM after 48 hrs by coulter counter method; settings: A498, 48 h, read-out: GI; procedure, shortened: as §1
HT-29 = assay: Growth inhibition of human HT-29 cells at 10 uM after 48 hrs by coulter counter method; settings: HT-29, 48 h, read-out: GI; procedure, shortened: as §1
NCI-H322M = assay: Growth inhibition of human NCI-H322M cells at 10 uM after 48 hrs by coulter counter method; settings: read-out: GI; procedure, shortened: as §1
M14 = assay: Growth inhibition of human M14 cells at 10 uM after 48 hrs by coulter counter method; settings: M14, 48 h, read-out: GI; procedure, shortened: as §1
KM12 = assay: Growth inhibition of human KM12 cells at 10 uM after 48 hrs by coulter counter method; settings: KM12, 48 h, read-out: GI; procedure, shortened: as §1
MDA-MB-468 = assay: Growth inhibition of human MDA-MB-468 cells at 10 uM after 48 hrs by coulter counter method; settings: MDA-MB-468, 48 h, read-out: GI; procedure, shortened: as §1
MDA-MB-435 = assay: Growth inhibition of human MDA-MB-435 cells at 10 uM after 48 hrs by coulter counter method; settings: MDA-MB-435, 48 h, read-out: GI; procedure, shortened: as §1
HCT-116 = assay: Growth inhibition of human HCT116 cells at 10 uM after 48 hrs by coulter counter method; settings: HCT-116, 48 h, read-out: GI; procedure, shortened: as §1
SNB-19 = assay: Growth inhibition of human SNB19 cells at 10 uM after 48 hrs by coulter counter method; settings: SNB-19, 48 h, read-out: GI; procedure, shortened: as §1
PC-3 = assay: Growth inhibition of human PC3 cells at 10 uM after 48 hrs by coulter counter method; settings: PC-3, 48 h, read-out: GI; procedure, shortened: as §1
UACC-257 = assay: Growth inhibition of human UACC257 cells at 10 uM after 48 hrs by coulter counter method; settings: UACC-257, 48 h, read-out: GI; procedure, shortened: as §1
RPMI-8226 = assay: Growth inhibition of human RPMI8226 cells at 10 uM after 48 hrs by coulter counter method; settings: RPMI-8226, 48 h, read-out: GI; procedure, shortened: as §1
UO-31 = assay: Growth inhibition of human UO31 cells at 10 uM after 48 hrs by coulter counter method; settings: UO-31, 48 h, read-out: GI; procedure, shortened: as §1

NC1=CC(N)=NC2SC(c3ccccc3)=NN12 (stereo not given)
inhibition of growth at 10 µM (OVCAR-8): < 10%
inhibition of growth at 10 µM (U-251): < 10%
inhibition of growth at 10 µM (HCT-15): < 10%
inhibition of growth at 10 µM (SF-295): < 10%
inhibition of growth at 10 µM (SR): < 10%
inhibition of growth at 10 µM (Malme-3M): < 10%
inhibition of growth at 10 µM (786-0): < 10%
inhibition of growth at 10 µM (ACHN): < 10%
inhibition of growth at 10 µM (SN12C): < 10%
inhibition of growth at 10 µM (UACC-62): < 10%
inhibition of growth at 10 µM (A549): < 10%
inhibition of growth at 10 µM (SK-MEL-28): < 10%
inhibition of growth at 10 µM (NCI/ADR-RES): < 10%
inhibition of growth at 10 µM (SNB-75): 11.6%
inhibition of growth at 10 µM (BT-549): < 10%
inhibition of growth at 10 µM (HL-60(TB)): < 10%
inhibition of growth at 10 µM (EKVX): < 10%
inhibition of growth at 10 µM (T47D): < 10%
inhibition of growth at 10 µM (CAKI-1): 10.7%
inhibition of growth at 10 µM (NCI-H522): < 10%
inhibition of growth at 10 µM (TK-10): < 10%
inhibition of growth at 10 µM (SF-268): < 10%
inhibition of growth at 10 µM (MOLT-4): < 10%
inhibition of growth at 10 µM (SK-MEL-2): < 10%
inhibition of growth at 10 µM (IGROV-1): 15.8%
inhibition of growth at 10 µM (MCF7): < 10%
inhibition of growth at 10 µM (NCI-H23): < 10%
inhibition of growth at 10 µM (K562): < 10%
inhibition of growth at 10 µM (LOX IMVI): < 10%
inhibition of growth at 10 µM (NCI-H226): < 10%
inhibition of growth at 10 µM (SK-MEL-5): < 10%
inhibition of growth at 10 µM (CCRF-CEM): < 10%
inhibition of growth at 10 µM (A498): < 10%
inhibition of growth at 10 µM (HT-29): < 10%
inhibition of growth at 10 µM (NCI-H322M): < 10%
inhibition of growth at 10 µM (M14): < 10%
inhibition of growth at 10 µM (KM12): < 10%
inhibition of growth at 10 µM (MDA-MB-468): < 10%
inhibition of growth at 10 µM (MDA-MB-435): < 10%
inhibition of growth at 10 µM (HCT-116): < 10%
inhibition of growth at 10 µM (SNB-19): < 10%
inhibition of growth at 10 µM (PC-3): < 10%
inhibition of growth at 10 µM (UACC-257): 16.4%
inhibition of growth at 10 µM (RPMI-8226): < 10%
inhibition of growth at 10 µM (UO-31): 36.6%
